ChEMBL document CHEMBL3351334, “Protective effects of resveratrol on hepatotoxicity induced by isoniazid and rifampicin via SIRT1 modulation” (2014)
The source made the active and inactive calls. No cut-off for these calls is given here.

Key:
Mus musculus [1] = assay: Hepatoprotective activity against isoniazid-rifampicin induced liver injury in BALB/c mouse assessed as change in SIRT6 mRNA level at 100 mg/kg, po bid for 3 days starting 30 mins prior isoniazid-rifampicin administration measured 24 hrs post-last dose of isoniazid-rifampicin relative to control; type: functional, organism-based; parameters: dose 100 mg/kg
How it was run: (§1)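 Livers taken 24 h after the last of three daily oral isoniazid 50 mg/kg + rifampicin 100 mg/kg doses (in 1% DMSO/saline). Hepatic mRNA measured by qPCR with mouse GAPDH probe as endogenous control, reactions in duplicate, relative expression by the 2ΔΔC method. n = 6 male BALB/c mice/group, mean ± SEM.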

Mus musculus [2] = assay: Hepatoprotective activity against isoniazid-rifampicin induced liver injury in BALB/c mouse assessed as reduction in fatty accumulation at 100 mg/kg, po bid for 3 days starting 30 mins prior isoniazid-rifampicin administration measured 24 hrs post-last dose of isoniazid-rifampicin relative to control; type: functional, organism-based; parameters: dose 100 mg/kg
How it was run: (§2)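 Liver fixed in 10% formaldehyde and paraffin-embedded. 4 μm sections stained with hematoxylin and eosin, examined by light microscopy by a veterinary pathologist blinded to groups. Tissue taken 24 h after the last of 3 daily oral isoniazid (50 mg/kg) + rifampicin (100 mg/kg) doses.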

Mus musculus [3] = assay: Hepatoprotective activity against isoniazid-rifampicin induced liver injury in BALB/c mouse assessed as change in SIRT7 mRNA level at 100 mg/kg, po bid for 3 days starting 30 mins prior isoniazid-rifampicin administration measured 24 hrs post-last dose of isoniazid-rifampicin relative to control; type: functional, organism-based; parameters: dose 100 mg/kg; how it was run: as §1
Mus musculus [4] = assay: Hepatoprotective activity against isoniazid-rifampicin induced liver injury in BALB/c mouse assessed as prevention of liver statosis development at 100 mg/kg, po bid for 3 days starting 30 mins prior isoniazid-rifampicin administration measured 24 hrs post-last dose of isoniazid-rifampicin relative to control; type: functional, organism-based; parameters: dose 100 mg/kg; how it was run: as §2
Mus musculus [5] = assay: Hepatoprotective activity against isoniazid-rifampicin induced liver injury in BALB/c mouse assessed as reduction in TNFalpha level at 100 mg/kg, po bid for 3 days starting 30 mins prior isoniazid-rifampicin administration measured 24 hrs post-last dose of isoniazid-rifampicin relative to control; type: functional, organism-based; parameters: dose 100 mg/kg
How it was run: (§3)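 Cytokines measured in homogenized liver tissue by flow cytometry (488 nm laser, high-throughput sampler). Tissue from male BALB/c mice 24 h after final oral isoniazid 50 mg/kg + rifampicin 100 mg/kg. n = 6/group, mean ± SEM, one-way ANOVA/Newman–Keuls.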

Mus musculus [6] = assay: Hepatoprotective activity against isoniazid-rifampicin induced liver injury in BALB/c mouse assessed as effect on NADH concentration at 100 mg/kg, po bid for 3 days starting 30 mins prior isoniazid-rifampicin administration measured 24 hrs post-last dose of isoniazid-rifampicin relative to control; type: functional, organism-based; parameters: dose 100 mg/kg
How it was run: (§4)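 Liver NAD+ and NADH quantified with a commercial colorimetric kit per manufacturer's instructions, reduced product read at 565 nm. Tissue collected 24 h after the final oral isoniazid (50 mg/kg) + rifampicin (100 mg/kg) dose of a 3-day course. 6 male BALB/c mice per group.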

Mus musculus [7] = assay: Hepatoprotective activity against isoniazid-rifampicin induced liver injury in BALB/c mouse assessed as reduction in MCP-1 level at 100 mg/kg, po bid for 3 days starting 30 mins prior isoniazid-rifampicin administration measured 24 hrs post-last dose of isoniazid-rifampicin relative to control; type: functional, organism-based; parameters: dose 100 mg/kg
Mus musculus [8] = assay: Hepatoprotective activity against isoniazid-rifampicin induced liver injury in BALB/c mouse assessed as reduction in PGC-1alpha mRNA level at 100 mg/kg, po bid for 3 days starting 30 mins prior isoniazid-rifampicin administration measured 24 hrs post-last dose of isoniazid-rifampicin relative to control; type: functional, organism-based; parameters: dose 100 mg/kg; how it was run: as §1
Mus musculus [9] = assay: Hepatoprotective activity against isoniazid-rifampicin induced liver injury in BALB/c mouse assessed as reduction in hepatic lesion at 100 mg/kg, po bid for 3 days starting 30 mins prior isoniazid-rifampicin administration measured 24 hrs post-last dose of isoniazid-rifampicin relative to control; type: functional, organism-based; parameters: dose 100 mg/kg; how it was run: as §2
Mus musculus [10] = assay: Hepatoprotective activity against isoniazid-rifampicin induced liver injury in BALB/c mouse assessed as reduction ALT level at 100 mg/kg, po bid for 3 days starting 30 mins prior isoniazid-rifampicin administration measured 24 hrs post-last dose of isoniazid-rifampicin relative to control; type: functional; parameters: scale not given: the % may be the effect or the level left
How it was run: (§5)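 Serum AST and ALT measured with commercial kits in blood drawn 24 h after the last of three daily oral isoniazid (50 mg/kg) + rifampicin (100 mg/kg) doses. 6 male BALB/c mice per group, mean ± SEM, one-way ANOVA with Newman–Keuls test.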

Mus musculus [11] = assay: Hepatoprotective activity against isoniazid-rifampicin induced liver injury in BALB/c mouse assessed as reduction in IL-10 level at 100 mg/kg, po bid for 3 days starting 30 mins prior isoniazid-rifampicin administration measured 24 hrs post-last dose of isoniazid-rifampicin relative to control; type: functional, organism-based; parameters: dose 100 mg/kg; how it was run: as §3
Mus musculus [12] = assay: Hepatoprotective activity against isoniazid-rifampicin induced liver injury in BALB/c mouse assessed as restoration of SIRT1 mRNA level at 100 mg/kg, po bid for 3 days starting 30 mins prior isoniazid-rifampicin administration measured 24 hrs post-last dose of isoniazid-rifampicin relative to control; type: functional, organism-based; parameters: dose 100 mg/kg; how it was run: as §1
Mus musculus [13] = assay: Hepatoprotective activity against isoniazid-rifampicin induced liver injury in BALB/c mouse assessed as reduction AST level at 100 mg/kg, po bid for 3 days starting 30 mins prior isoniazid-rifampicin administration measured 24 hrs post-last dose of isoniazid-rifampicin relative to control; type: functional; parameters: scale not given: the % may be the effect or the level left; how it was run: as §5
Mus musculus [14] = assay: Hepatoprotective activity against isoniazid-rifampicin induced liver injury in BALB/c mouse assessed as change in SIRT5 mRNA level at 100 mg/kg, po bid for 3 days starting 30 mins prior isoniazid-rifampicin administration measured 24 hrs post-last dose of isoniazid-rifampicin relative to control; type: functional, organism-based; parameters: dose 100 mg/kg; how it was run: as §1
Mus musculus [15] = assay: Hepatoprotective activity against isoniazid-rifampicin induced liver injury in BALB/c mouse assessed as increase in catalase activity depletion at 100 mg/kg, po bid for 3 days starting 30 mins prior isoniazid-rifampicin administration measured 24 hrs post-last dose of isoniazid-rifampicin relative to control; type: functional
How it was run: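 Liver homogenized 1:9 w/v in 0.9% saline and spun 3500g, 10 min, 4 °C. Supernatant in 50 mM PBS pH 7.0 with 20 mM H2O2 substrate. H2O2 decomposition followed continuously at 240 nm (Aebi method), expressed as mmol H2O2/min/mg protein. n = 6 mice, mean ± SEM.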

Mus musculus [16] = assay: Hepatoprotective activity against isoniazid-rifampicin induced liver injury in BALB/c mouse assessed as change in SIRT4 mRNA level at 100 mg/kg, po bid for 3 days starting 30 mins prior isoniazid-rifampicin administration measured 24 hrs post-last dose of isoniazid-rifampicin relative to control; type: functional, organism-based; parameters: dose 100 mg/kg; how it was run: as §1
Mus musculus [17] = assay: Hepatoprotective activity against isoniazid-rifampicin induced liver injury in BALB/c mouse assessed as reduction in IL6 level at 100 mg/kg, po bid for 3 days starting 30 mins prior isoniazid-rifampicin administration measured 24 hrs post-last dose of isoniazid-rifampicin relative to control; type: functional, organism-based; parameters: dose 100 mg/kg
Mus musculus [18] = assay: Hepatoprotective activity against isoniazid-rifampicin induced liver injury in BALB/c mouse assessed as change in SIRT2 mRNA level at 100 mg/kg, po bid for 3 days starting 30 mins prior isoniazid-rifampicin administration measured 24 hrs post-last dose of isoniazid-rifampicin relative to control; type: functional, organism-based; parameters: dose 100 mg/kg; how it was run: as §1
Mus musculus [19] = assay: Hepatoprotective activity against isoniazid-rifampicin induced liver injury in BALB/c mouse assessed as change in SIRT3 mRNA level at 100 mg/kg, po bid for 3 days starting 30 mins prior isoniazid-rifampicin administration measured 24 hrs post-last dose of isoniazid-rifampicin relative to control; type: functional, organism-based; parameters: dose 100 mg/kg; how it was run: as §1
Mus musculus [20] = assay: Hepatoprotective activity against isoniazid-rifampicin induced liver injury in BALB/c mouse assessed as reduction in hepatic myeloperoxidase activity at 100 mg/kg, po bid for 3 days starting 30 mins prior isoniazid-rifampicin administration measured 24 hrs post-last dose of isoniazid-rifampicin relative to control; type: functional; parameters: scale not given: the % may be the effect or the level left
How it was run: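 Neutrophil recruitment estimated from hepatic myeloperoxidase activity (modified Paszcuk method), expressed as OD/mg tissue. Livers collected 24 h after the last oral isoniazid 50 mg/kg + rifampicin 100 mg/kg dose of a 3-day course. 6 male BALB/c mice/group, mean ± SEM.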

Mus musculus [21] = assay: Hepatoprotective activity against isoniazid-rifampicin induced liver injury in BALB/c mouse assessed as reduction in PPAR-gamma mRNA level at 100 mg/kg, po bid for 3 days starting 30 mins prior isoniazid-rifampicin administration measured 24 hrs post-last dose of isoniazid-rifampicin relative to control; type: functional, organism-based; parameters: dose 100 mg/kg; how it was run: as §1
Mus musculus [22] = assay: Hepatoprotective activity against isoniazid-rifampicin induced liver injury in BALB/c mouse assessed as reversal of GSH depletion at 100 mg/kg, po bid for 3 days starting 30 mins prior isoniazid-rifampicin administration measured 24 hrs post-last dose of isoniazid-rifampicin relative to control; type: functional
How it was run: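 Reduced glutathione assayed with DTNB. Liver homogenized 1:9 w/v in 0.9% saline, spun 3500g 20 min 4 °C. Supernatant deproteinized with 4% sulfosalicylic acid, spun again, then mixed with 0.1 M phosphate buffer and 0.01 M DTNB. Absorbance at 412 nm. 6 mice/group, mean ± SEM.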

Mus musculus [23] = assay: Hepatoprotective activity against isoniazid-rifampicin induced liver injury in BALB/c mouse assessed as effect on nicotinamide phosphoribosyltransferase mRNA level at 100 mg/kg, po bid for 3 days starting 30 mins prior isoniazid-rifampicin administration measured 24 hrs post-last dose of isoniazid-rifampicin relative to control; type: functional, organism-based; parameters: dose 100 mg/kg; how it was run: as §1
Mus musculus [24] = assay: Hepatoprotective activity against isoniazid-rifampicin induced liver injury in BALB/c mouse assessed as reduction in IL-12p70 level at 100 mg/kg, po bid for 3 days starting 30 mins prior isoniazid-rifampicin administration measured 24 hrs post-last dose of isoniazid-rifampicin relative to control; type: functional, organism-based; parameters: dose 100 mg/kg; how it was run: as §3
Mus musculus [25] = assay: Hepatoprotective activity against isoniazid-rifampicin induced liver injury in BALB/c mouse assessed as effect on NAD+ concentration at 100 mg/kg, po bid for 3 days starting 30 mins prior isoniazid-rifampicin administration measured 24 hrs post-last dose of isoniazid-rifampicin relative to control; type: functional, organism-based; parameters: dose 100 mg/kg; how it was run: as §4

With `Oc1ccc(/C=C/c2cc(O)cc(O)c2)cc1` [RESVERATROL] the Activity (Mus musculus [1]) was “inactive”, the Activity (Mus musculus [2]) was “Active” and the Activity (Mus musculus [3]) was “inactive”. The Activity (Mus musculus [4]) was “Active”, the Activity (Mus musculus [5]) was “Active” and the Activity (Mus musculus [6]) was “inactive”. The Activity (Mus musculus [7]) was “inactive”, the Activity (Mus musculus [8]) was “Active” and the Activity (Mus musculus [9]) was “Active”. For the same compound, the Activity (Mus musculus [10]) was 58%, the Activity (Mus musculus [11]) was “Active” and the Activity (Mus musculus [12]) was “Active”. The Activity (Mus musculus [13]) was 36%, the Activity (Mus musculus [14]) was “inactive” and the Activity (Mus musculus [15]) was 34%. For the same compound, the Activity (Mus musculus [16]) was “inactive”, the Activity (Mus musculus [17]) was “inactive” and the Activity (Mus musculus [18]) was “inactive”. The Activity (Mus musculus [19]) was “inactive”, the Activity (Mus musculus [20]) was 19% and the Activity (Mus musculus [21]) was “Active”. The Activity (Mus musculus [22]) was 89%, the Activity (Mus musculus [23]) was “inactive” and the Activity (Mus musculus [24]) was “Active”. For the same compound, the Activity (Mus musculus [25]) was “inactive”.
